# Entries after “also recorded” stand apart in the source; their conditions may differ. Like-named read-outs stand apart in the source and are kept apart here.
# Key:
# [1] = system: CB1R and CB2R; assay: Competition for [3H]CP55940 binding in HEK293 cell membranes; parameters: species or system human; conditions: HEK293 cell membranes without heterologous CB1R/CB2R
# [2] = system: AI-sensitive GPCRs; assay: Competition for [3H]WIN55212-2 binding in HEK293 cell membranes; parameters: species or system human
# Procedure, shortened: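 P2 membrane fractions were prepared from independent HEK293 cultures, which lack CB1R and CB2R. Membranes were incubated with [³H]WIN55212-2 and increasing concentrations of test compound, and specific binding was measured by filtration. Nonspecific binding was defined with 1 μM unlabelled WIN55212-2.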
# [3] = biological target: human CB1R (Homo sapiens, UniProt P21554); assay: CB1R internalization in HEK293 cells stably expressing HA-tagged CB1R; type: cell-based; conditions: AI compounds tested at 3 μM
# Procedure, shortened: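 Human CB1R carrying an HA tag was expressed in cultured HEK293 cells. Test compound was applied at 3 μM, with CP55940 at 1 μM as the positive control. Internalization was read as % of vehicle control. Data are mean ± SEM of 3–5 independent experiments, compared by one-way ANOVA with Bonferroni post-test.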
# [4] = biological target: human CB2R (Homo sapiens, UniProt P34972); assay: CB2R internalization in HEK293 cells stably expressing HA-tagged CB2R; type: cell-based; conditions: AI compounds tested at 3 μM
# Procedure, shortened: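 HA-tagged human CB2R was expressed heterologously in cultured HEK293 cells. Test compound was given at 3 μM, with or without the CB2R antagonist AM630 at 1 μM; CP55940 at 1 μM served as the positive control. Internalization was expressed as % of vehicle control. Mean ± SEM of 3–5 independent experiments; one-way ANOVA with Bonferroni post-test.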
# [5] = system: mouse CB2R; conditions: cited from earlier work
# [6] = system: AI-sensitive GPCRs; assay: [35S]GTPγS binding in HEK293 cell membranes; type: biochemical, human; conditions: for [35S]GTPγS response after pertussis toxin: PTX 100 ng/ml pretreatment of HEK293 cells for 20 h
# [7] = read-out: KiHigh (AIHigh binding sites), high affinity site
# human CB2R, sequence (P34972 whole entry): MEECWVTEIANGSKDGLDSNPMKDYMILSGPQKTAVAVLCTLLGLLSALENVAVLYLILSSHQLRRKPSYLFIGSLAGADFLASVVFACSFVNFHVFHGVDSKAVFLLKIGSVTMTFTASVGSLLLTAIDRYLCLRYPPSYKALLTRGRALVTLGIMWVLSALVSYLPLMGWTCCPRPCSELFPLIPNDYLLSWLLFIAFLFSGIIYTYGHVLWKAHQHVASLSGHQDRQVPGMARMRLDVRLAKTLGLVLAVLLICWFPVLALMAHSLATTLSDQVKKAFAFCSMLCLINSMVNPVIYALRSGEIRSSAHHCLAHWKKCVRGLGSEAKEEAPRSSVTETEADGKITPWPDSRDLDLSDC
# human CB1R, sequence (P21554 whole entry): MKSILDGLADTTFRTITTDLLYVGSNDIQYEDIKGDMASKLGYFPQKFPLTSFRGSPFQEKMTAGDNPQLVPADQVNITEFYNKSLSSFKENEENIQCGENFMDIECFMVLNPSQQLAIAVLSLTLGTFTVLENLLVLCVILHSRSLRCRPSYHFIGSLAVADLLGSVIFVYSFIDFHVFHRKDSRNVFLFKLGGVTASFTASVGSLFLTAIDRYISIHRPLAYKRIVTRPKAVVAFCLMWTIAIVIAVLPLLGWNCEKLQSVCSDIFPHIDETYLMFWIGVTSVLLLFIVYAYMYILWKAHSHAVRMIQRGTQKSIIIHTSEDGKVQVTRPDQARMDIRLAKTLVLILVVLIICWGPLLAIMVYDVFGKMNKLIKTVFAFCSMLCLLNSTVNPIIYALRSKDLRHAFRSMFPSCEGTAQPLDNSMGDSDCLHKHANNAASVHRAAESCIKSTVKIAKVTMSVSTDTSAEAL
compound,measurement,setting,value
CCCCCCC(C)(C)c1ccc([C@@H]2C[C@H](O)CC[C@H]2CCCO)c(O)c1 [CP55940],competition for [3H]CP55940 binding (in words),[1],failed to compete
Cc1ccc(C(=O)c2c(C)n(CCN3CCOCC3)c3ccccc23)c2ccccc12 [Compound 2],manner of competition for [3H]WIN55212-2 binding (biphasic / monophasic),[2],biphasic
same,Ki,[2]; [7],0.8 nM
same,CB1R internalization (in words),[3],retained significant activity; also recorded: stimulate significant CB1R internalization
same,CB2R internalization (in words),[4],stimulated significant CB2R internalization; also recorded: activate
same,activation of mouse CB2R measured by receptor internalization,[5],do not activate
Cc1ccc(C(=O)c2c3n(c4ccccc24)CCCC3)c2ccccc12 [Compound 4],manner of competition for [3H]WIN55212-2 binding (biphasic / monophasic),[2],biphasic
same,CB1R internalization (in words),[3],retained significant activity; also recorded: stimulate significant CB1R internalization
same,CB2R internalization (in words),[4],stimulated significant CB2R internalization; also recorded: activate
same,activation of mouse CB2R measured by receptor internalization,[5],do not activate
Cc1ccc(C(=O)c2c(C)n(CC(F)(F)F)c3ccccc23)c2ccccc12 [Compound 5],CB1R internalization (in words),[3],inactive
same,CB2R internalization (in words),[4],stimulated significant CB2R internalization; also recorded: activate
same,activation of mouse CB2R measured by receptor internalization,[5],do not activate
COc1ccc2c(c1)c(C(=O)c1ccc(C)c3ccccc13)c(C)n2CCN1CCOCC1 [Compound 7],competition for [3H]WIN55212-2 binding (in words),[2],inactive; also recorded: loss of binding
COc1ccc2c(C(=O)c3ccc(C)c4ccccc34)c(C)n(CCN3CCOCC3)c2c1 [Compound 8],stimulation of [35S]GTPγS binding (in words),[6],increase
Cc1ccc(C(=O)c2c(C)n(CCN3CCOCC3)c3ccc(Cl)cc23)c2ccccc12 [Compound 9],manner of competition for [3H]WIN55212-2 binding (biphasic / monophasic),[2],biphasic
same,Ki,[2]; [7],10 nM
same,Ki,"[2]; read-out: KiLow (AILow binding sites), low affinity site",2300 nM
Cc1ccc(C(=O)c2c(C)n(CCN3CCOCC3)c3cc(Cl)ccc23)c2ccccc12 [Compound 10],KiLow (AILow binding sites),[2]; low affinity site,undetectable
same,stimulation of [35S]GTPγS binding (in words),[6],increase
same,[35S]GTPγS response after pertussis toxin,[6],pertussis toxin-sensitive
Cc1ccc(C(=O)c2c(C)n(CCN3CCOCC3)c3cc(Cl)cc(Cl)c23)c2ccccc12 [Compound 11],competition for [3H]WIN55212-2 binding (in words),[2],inactive
same,binding at 1 μM,[2]; at 1 μM,no measurable binding
Cc1ccc(C(=O)c2c(C)n(CCN3CCOCC3)c3ncccc23)c2ccccc12 [Compound 12],enhanced activity at AIHigh versus AILow,[2],~ 1000 fold
same,manner of competition for [3H]WIN55212-2 binding (biphasic / monophasic),[2],biphasic
same,Ki,[2]; [7],0.4 nM
same,stimulation of [35S]GTPγS binding (in words),[6],increase
same,[35S]GTPγS response after pertussis toxin,[6],pertussis toxin-sensitive
same,CB1R internalization (in words),[3],retained significant activity; also recorded: stimulate significant CB1R internalization
same,CB2R internalization (in words),[4],stimulated significant CB2R internalization; also recorded: activate
same,activation of mouse CB2R measured by receptor internalization,[5],do not activate
Cc1ccc(C(=O)c2c(C)n(CCN3CCOCC3)c3cnccc23)c2ccccc12 [Compound 13],manner of competition for [3H]WIN55212-2 binding (biphasic / monophasic),[2],biphasic
same,Ki,[2]; [7],5.8 nM
CCn1c(C)c(C(=O)c2ccc(OC)cc2)c2ccccc21 [Compound 14],competition for [3H]WIN55212-2 binding (in words),[2],inactive
"C1=C(CCN2CCOCC2)c2ccccc2/C1=C\c1cccc2ccccc12 [Compound 31, reference compound]",competition for [3H]WIN55212-2 binding (in words),[2],compete
same,stimulation of [35S]GTPγS binding (in words),[6],stimulated
"C1=C(CCN2CCOCC2)c2ccccc2/C1=C/c1cccc2ccccc12 [Compound 32, reference compound]",competition for [3H]WIN55212-2 binding (in words),[2],weakly competes
"CC1=C(CCN2CCOCC2)c2ccccc2/C1=C\c1cccc2ccccc12 [Compound 33, reference compound]",competition for [3H]WIN55212-2 binding (in words),[2],compete
same,stimulation of [35S]GTPγS binding (in words),[6],stimulated
"CC1=C(CCN2CCOCC2)c2ccccc2/C1=C/c1cccc2ccccc12 [Compound 34, reference compound]",competition for [3H]WIN55212-2 binding (in words),[2],does not compete; also recorded: no significant competition
"Cc1c(C(=O)c2cccc3ccccc23)c2ccccc2n1C [JWH-042, reference compound]",manner of competition for [3H]WIN55212-2 binding (biphasic / monophasic),[2],biphasic
"Cc1ccc(C(=O)c2c(C)n(C)c3ccccc23)c2ccccc12 [JWH-450, reference compound]",manner of competition for [3H]WIN55212-2 binding (biphasic / monophasic),[2],biphasic
"CCn1c(C)c(C(=O)c2ccc(C)c3ccccc23)c2ccccc21 [JWH-451, reference compound]",manner of competition for [3H]WIN55212-2 binding (biphasic / monophasic),[2],biphasic
same,Ki,[2]; [7],1.5 nM
same,stimulation of [35S]GTPγS binding (in words),[6],increases
same,[35S]GTPγS response after pertussis toxin,[6],significantly reduced
same,[35S]GTPγS response in presence of CB1R and CB2R antagonists,[6]; SR141617 (1 μM) and SR144528 (1 μM),insensitive; also recorded: not affected
same,CB1R internalization (in words),[3],inactive
same,CB2R internalization (in words),[4],stimulated significant CB2R internalization; also recorded: activate
same,activation of mouse CB2R measured by receptor internalization,[5],do not activate
Cc1c(C(=O)NN2CCCCC2)nn(-c2ccc(Cl)cc2Cl)c1-c1ccc(Cl)cc1 [SR141617],competition for [3H]CP55940 binding (in words),[1],failed to compete
"Cc1c(C(=O)c2cccc3ccccc23)c2cccc3c2n1[C@@H](CN1CCOCC1)CO3 [WIN55212-2, reference compound]",manner of competition for [3H]WIN55212-2 binding (biphasic / monophasic),[2],biphasic
same,Ki,"[2]; read-out: KiHigh, high affinity site of biphasic competition curve",0.043 nM
same,Ki,"[2]; read-out: KiLow, low affinity site of biphasic competition curve",7.2 nM
"Cc1c(C(=O)c2cccc3ccccc23)c2cccc3c2n1[C@H](CN1CCOCC1)CO3 [WIN55212–3, reference compound]",competition for [3H]WIN55212-2 binding (in words),[2],absence of competition
SR144528,competition for [3H]CP55940 binding (in words),[1],failed to compete

# — article PMC10917149 (European journal of medicinal chemistry, 2023)
